Laboratory results reported in ChEMBL document CHEMBL1765020, “Synthesis and structure-affinity relationships of novel dibenzylideneacetone derivatives as probes for β-amyloid plaques” (J Med Chem, 2011).
Calls of active or inactive are those of the source. The calls are words filed in the database; no cut-off is given here.

What was measured:
[1] = target: Amyloid-beta precursor protein (Homo sapiens) (UniProt P05067); assay: Binding affinity to amyloid beta (1 to 42) aggregate in Alzheimer disease patient brain by immunohistochemical staining using amyloid beta antibody; conditions: tested as the 18F-labelled form
Amyloid-beta precursor protein (Homo sapiens), sequence (P05067 whole entry): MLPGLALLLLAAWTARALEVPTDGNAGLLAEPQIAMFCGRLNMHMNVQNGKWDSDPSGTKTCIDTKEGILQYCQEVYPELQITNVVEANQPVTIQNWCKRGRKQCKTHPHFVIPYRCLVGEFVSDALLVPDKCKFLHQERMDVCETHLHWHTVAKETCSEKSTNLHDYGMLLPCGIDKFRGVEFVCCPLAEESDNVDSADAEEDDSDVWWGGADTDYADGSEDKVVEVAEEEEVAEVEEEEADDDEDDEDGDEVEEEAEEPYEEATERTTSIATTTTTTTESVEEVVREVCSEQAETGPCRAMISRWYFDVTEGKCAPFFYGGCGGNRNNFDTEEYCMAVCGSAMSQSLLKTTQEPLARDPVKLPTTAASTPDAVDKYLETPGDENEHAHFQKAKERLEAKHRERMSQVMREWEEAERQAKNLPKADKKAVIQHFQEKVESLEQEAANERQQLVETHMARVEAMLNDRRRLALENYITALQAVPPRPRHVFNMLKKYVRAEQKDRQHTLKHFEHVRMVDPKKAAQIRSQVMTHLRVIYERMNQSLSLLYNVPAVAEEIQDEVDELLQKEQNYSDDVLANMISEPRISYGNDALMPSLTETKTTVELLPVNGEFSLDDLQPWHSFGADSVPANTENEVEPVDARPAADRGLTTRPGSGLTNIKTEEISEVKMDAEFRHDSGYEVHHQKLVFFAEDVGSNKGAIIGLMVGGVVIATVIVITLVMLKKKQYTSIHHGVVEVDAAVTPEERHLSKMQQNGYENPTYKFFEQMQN
Method in brief: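 Plaque presence and location in the AD patient temporal-lobe sections were confirmed by immunohistochemistry with monoclonal anti-Aβ1-42 antibody BC05.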

[2] = Displacement of [125I]IMPY from amyloid beta (1 to 42) aggregate after 2 hrs by gamma counting
Method in brief: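 Competition binding in 1 mL PBS (0.2 M, pH 7.4). Aggregated Aβ1-42 fibrils (60 nM final) with [125I]IMPY and inhibitor at 10^-5 to 10^-10 M, added in ethanol. Nonspecific binding was defined with 1 μM IMPY. Incubated 2 h at 37 °C with shaking, then vacuum-filtered through glass fibre filters and the bound fraction gamma-counted. IC50 was converted to Ki by Cheng-Prusoff; triplicate, mean ± SD.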

Mus musculus [3] = species: Mus musculus; assay: Binding affinity to amyloid beta (1 to 42) aggregate in APP/PS1 transgenic C57BL/6 mouse brain by Thioflavin S fluorescent staining assay; format: tissue-based; conditions: C57BL6, tested as the 18F-labelled form
Method in brief: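 The same Tg mouse sections used for autoradiography were stained with thioflavin S to locate plaques. Fluorescence was viewed by microscope: excitation 400–440 nm, dichroic 455 nm, long-pass 470 nm.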

Mus musculus [4] = species: Mus musculus; assay: Binding affinity to amyloid beta (1 to 42) aggregate in APP/PS1 transgenic C57BL/6 mouse brain after 1 hr by autoradiography; format: tissue-based; conditions: C57BL6, tested as the 18F-labelled form
Method in brief: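 Paraffin brain sections from 12-month-old male C57BL6-APP/PS1 mice, with wild-type male C57BL6 controls, were deparaffinized through xylene and graded ethanol, then held 30 min in PBS (0.2 M, pH 7.4). Sections were incubated 1 h at room temperature with radiotracer (5 μCi/100 μL), washed 3 min in 40% ethanol, rinsed in water, dried and exposed to an imaging plate overnight.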

Activity [1]: Active | Ki [2]: 8.6 nM | Activity (Mus musculus [3]): Active | Activity (Mus musculus [4]): Active
SMILES: CNc1ccc(/C=C/C(=O)/C=C/c2ccc(OCCOCCOCCF)cc2)cc1
